We go through 8 molecules from ChEMBL document CHEMBL1147099, “In vitro and in vivo antibacterial activities of heteroaryl isothiazolones against resistant gram-positive pathogens” (Antimicrob Agents Chemother, 2007).

Common to all, as to format: functional
In assay [1] the test system is Staphylococcus aureus. Nature of the assay: Antibacterial activity against ethidium bromide-resistant Staphylococcus aureus BSA678 after 24 hrs by broth microdilution method. As to conditions: BSA678, 24 h. The essentials: (§1)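 Broth microdilution per CLSI in cation-adjusted Mueller-Hinton II broth, final inoculum approximately 5 × 10^5 CFU/ml. Plates were incubated aerobically at 35 to 37°C for 24 h. MIC was the lowest concentration giving no visible growth. Reserpine, where used, was at a final concentration of 20 μg/ml.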
In general terms: In broth dilution the organism is exposed to a series of concentrations in liquid medium.

The test system of assay [2] is Staphylococcus aureus. Nature of the assay: Antibacterial activity against ethidium bromide-resistant Staphylococcus aureus Mu50 after 24 hrs by broth microdilution method. The note with it: Mu50, 24 h. In a few lines: as §1
For assay [3], the system named is Staphylococcus aureus. Nature of the assay: Antibacterial activity against […] Staphylococcus aureus ATCC 29213 after 24 hrs by broth microdilution method. The note with it: ATCC 29213, 24 h. The essentials:
as §1

The test system of assay [4] is Staphylococcus aureus. Nature of the assay: Antibacterial activity against ethidium bromide-resistant Staphylococcus aureus BSA643 after 24 hrs by broth microdilution method. As to conditions: BSA643, 24 h. The essentials:
as §1

A further assay deals with Cutibacterium acnes. Nature of the assay: Antibacterial activity against Propionibacterium acnes. The essentials: (§2)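 Anaerobes by CLSI agar dilution on brucella agar with hemin, vitamin K and 5% laked sheep blood; inoculum from 24-h enriched blood agar colonies resuspended in brucella broth to 0.5 McFarland. Plates incubated anaerobically at 35–37°C for 48 h.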
Another assay relates to Peptostreptococcus sp. Nature of the assay: Antibacterial activity against Peptostreptococcus sp. by agar dilution method. In a few lines: as §2
The next assay deals with Enterobacter sp. Nature of the assay: Antibacterial activity against Enterobacter sp. In a few lines:
(§3)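 Aerobic isolates run by CLSI broth microdilution in cation-adjusted Mueller-Hinton II broth (streptococci plus 2–5% lysed horse blood), about 5 × 10^5 CFU/ml final; 24 h at 35–37°C aerobically; MIC read as lowest concentration without visible growth.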

A further assay concerns Escherichia coli. Nature of the assay: Antibacterial activity against Escherichia coli after 24 hrs by broth microdilution method. The essentials:
(§4)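 CLSI broth microdilution in cation-adjusted Mueller-Hinton II broth, final inoculum about 5 × 10^5 CFU/ml for most strains; streptococci supplemented with 2–5% lysed horse blood, H. influenzae in Haemophilus test medium. Aerobic incubation at 35–37°C for 24 h; MIC = lowest concentration with no visible growth.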

The next assay relates to Klebsiella pneumoniae. Nature of the assay: Antibacterial activity against Klebsiella pneumoniae. The essentials:
as §3

The subject of the next assay is Clostridioides difficile. Nature of the assay: Antibacterial activity against Clostridium difficile by agar dilution method. The essentials:
as §2
A general note: In agar dilution, organisms are placed on agar that contains the substance at set levels.

In another assay the test system is Bacteroides fragilis. Nature of the assay: Antibacterial activity against Bacteroides fragilis by agar dilution method. In a few lines: as §2
Another assay concerns Acinetobacter baumannii. Nature of the assay: Antibacterial activity against Acinetobacter baumannii after 24 hrs by broth microdilution method. In a few lines:
as §4

The test system of another assay is Streptococcus viridans. Nature of the assay: Antibacterial activity against Streptococcus viridans after 24 hrs by broth microdilution method. The essentials: as §4
In another assay the test system is Enterococcus faecalis. Nature of the assay: Antibacterial activity against Enterococcus faecalis. In a few lines:
as §3

In the next assay the test system is Legionella pneumophila. Nature of the assay: Antibacterial activity against Legionella pneumophila after 24 hrs by broth microdilution method.
Assay [5] concerns Staphylococcus aureus. Nature of the assay: Antibacterial activity against methicillin-resistant Staphylococcus aureus after 24 hrs by broth microdilution method. The essentials: as §1
A further assay has as its system Haemophilus influenzae. Nature of the assay: Antibacterial activity against Haemophilus influenzae after 24 hrs by broth microdilution method. In a few lines: as §4
Another assay relates to Streptococcus pyogenes. Nature of the assay: Antibacterial activity against Streptococcus pyogenes. In a few lines: as §3
Assay [6] has as its system Staphylococcus aureus. Nature of the assay: Antibacterial activity against methicillin-susceptible Staphylococcus aureus after 24 hrs by broth microdilution method. In a few lines: as §1
The test system of another assay is Neisseria meningitidis. Nature of the assay: Antibacterial activity against Neisseria meningitidis after 24 hrs by broth microdilution method. In a few lines: as §4
For the next assay, the system named is Enterococcus faecium. Nature of the assay: Antibacterial activity against Enterococcus faecium. In a few lines:
as §3

The subject of another assay is Moraxella catarrhalis. Nature of the assay: Antibacterial activity against Moraxella catarrhalis after 24 hrs by broth microdilution method. The essentials: as §4
Another assay relates to Streptococcus pneumoniae. Nature of the assay: Antibacterial activity against Streptococcus pneumoniae by agar dilution method.
The next assay deals with Pseudomonas aeruginosa. Nature of the assay: Antibacterial activity against Pseudomonas aeruginosa after 24 hrs by broth microdilution method. The essentials:
as §4

The subject of assay [7] is Mycoplasmoides pneumoniae. Nature of the assay: Antibacterial activity against Mycoplasma pneumoniae after 24 hrs by broth microdilution method.
The next assay relates to Neisseria gonorrhoeae. Nature of the assay: Antibacterial activity against Neisseria gonorrhoeae after 24 hrs by broth microdilution method. In a few lines:
as §4

Converted amounts (≈) assume the structure as drawn.

Broadly, the MIC is the lowest concentration that inhibits growth of the organism. A high value points to a need for much substance. With `CO/N=C1\CN(c2nc3c(cc2F)c(=O)c(C(=O)O)cn3C2CC2)CC1CN` (centres undefined) [GEMIFLOXACIN], the MIC against Staphylococcus aureus [1] stood at 64 mg/L (≈ 164 µM); with Staphylococcus aureus [2], 4 mg/L (≈ 10.3 µM); against Staphylococcus aureus [3], 0.03 mg/L (≈ 0.077 µM); against Staphylococcus aureus [4], 32 mg/L (≈ 82.2 µM).

Take `C[C@@H](O)[C@H]1C(=O)N2C(C(=O)O)=C(SCCNC=N)C[C@H]12` [IMIPENEM ANHYDROUS]: the MIC50 in the assay with Cutibacterium acnes came to 0.06 mg/L (≈ 0.2 µM); against Peptostreptococcus sp. it was 0.06 mg/L (≈ 0.2 µM); against Enterobacter sp. it was 1 mg/L (≈ 3.34 µM); in the assay on Escherichia coli, 0.5 mg/L (≈ 1.67 µM); in the assay on Klebsiella pneumoniae it was 0.5 mg/L (≈ 1.67 µM); against Clostridioides difficile it was 4 mg/L (≈ 13.4 µM). The MIC50 in the assay on Bacteroides fragilis was 0.25 mg/L (≈ 0.835 µM); in the assay with Acinetobacter baumannii, 1 mg/L (≈ 3.34 µM). Moreover, the MIC90 is 0.06 mg/L (≈ 0.2 µM) with Cutibacterium acnes; 0.25 mg/L (≈ 0.835 µM) in the assay with Peptostreptococcus sp.; 2 mg/L (≈ 6.68 µM) against Enterobacter sp.; 0.5 mg/L (≈ 1.67 µM) with Escherichia coli; 1 mg/L (≈ 3.34 µM) in the assay with Klebsiella pneumoniae; 4 mg/L (≈ 13.4 µM) against Clostridioides difficile. Further, the results for the MIC90 in the assay with Bacteroides fragilis and against Acinetobacter baumannii were 0.25 mg/L (≈ 0.835 µM) and > 16 mg/L, respectively.

For `C[C@H]1COc2c(N3CCN(C)CC3)c(F)cc3c(=O)c(C(=O)O)cn1c23.C[C@H]1COc2c(N3CCN(C)CC3)c(F)cc3c(=O)c(C(=O)O)cn1c23.O` [LEVOFLOXACIN], the MIC50 against Streptococcus viridans was 1 mg/L; against Enterococcus faecalis it was 16 mg/L; with Staphylococcus aureus [5], 16 mg/L; against Enterobacter sp., 0.03 mg/L; with Haemophilus influenzae, 0.015 mg/L; with Escherichia coli, 0.03 mg/L. For the same molecule, the MIC50 was 0.5 mg/L against Streptococcus pyogenes; 0.25 mg/L in the assay with Staphylococcus aureus [6]; > 0.25 mg/L with Klebsiella pneumoniae; ≤ 0.12 mg/L in the assay on Neisseria meningitidis; > 16 mg/L against Enterococcus faecium; 0.25 mg/L against Acinetobacter baumannii. The figures for the MIC50 against Moraxella catarrhalis, against Streptococcus pneumoniae and against Pseudomonas aeruginosa were 0.03 mg/L, 1 mg/L and 0.5 mg/L, respectively. Further, the MIC90 is 1 mg/L with Streptococcus viridans; > 16 mg/L in the assay on Enterococcus faecalis; 0.5 mg/L with Enterobacter sp.; 0.03 mg/L against Haemophilus influenzae; 1 mg/L against Streptococcus pyogenes; > 16 mg/L in the assay with Staphylococcus aureus [6]. Moreover, the MIC90 against Klebsiella pneumoniae was > 2 mg/L; with Neisseria meningitidis it was ≤ 0.12 mg/L; against Enterococcus faecium, > 16 mg/L; in the assay on Acinetobacter baumannii, > 8 mg/L; against Moraxella catarrhalis, 0.06 mg/L; in the assay with Streptococcus pneumoniae it was 1 mg/L. In addition, in the assay with Pseudomonas aeruginosa, the MIC90 is > 8 mg/L. The MIC against Legionella pneumophila is 0.015 mg/L; in assay [7], 0.5 mg/L.

In the assay with Neisseria meningitidis, `C[C@@H](O)[C@H]1C(=O)N2C(C(=O)O)=C(S[C@@H]3CN[C@H](C(=O)N(C)C)C3)[C@H](C)[C@H]12` [MEROPENEM] returned an MIC50 of 0.008 mg/L (≈ 0.0209 µM) and an MIC90 of 0.015 mg/L (≈ 0.0391 µM).

Regarding `Cc1ncc([N+](=O)[O-])n1CCO` [METRONIDAZOLE], in the assay with Cutibacterium acnes, the MIC50 was > 64 mg/L and the MIC90 was > 64 mg/L. In the assay with Clostridioides difficile, this molecule had an MIC50 of 0.5 mg/L (≈ 2.92 µM) and an MIC90 of 0.5 mg/L (≈ 2.92 µM).

In the assay with Neisseria meningitidis, `CN(C)c1ccc(O)c2c1C[C@H]1C[C@H]3[C@H](N(C)C)C(O)=C(C(N)=O)C(=O)[C@@]3(O)C(O)=C1C2=O` [MINOCYCLINE] registered an MIC50 of 0.12 mg/L (≈ 0.262 µM) and an MIC90 of 0.12 mg/L (≈ 0.262 µM).

`Cc1onc(-c2ccccc2)c1C(=O)N[C@@H]1C(=O)N2[C@@H]1SC(C)(C)[C@@H]2C(=O)O` [OXACILLIN]: the MIC50 with Staphylococcus aureus [5] is > 16 mg/L; against Staphylococcus aureus [6] it was 0.5 mg/L (≈ 1.25 µM). Also, the MIC90 is > 16 mg/L against Staphylococcus aureus [5] and 0.5 mg/L (≈ 1.25 µM) with Staphylococcus aureus [6].

In the assay on Neisseria gonorrhoeae, `CN(C)[C@@H]1C(O)=C(C(N)=O)C(=O)[C@@]2(O)C(O)=C3C(=O)c4c(O)cccc4[C@@](C)(O)[C@H]3C[C@@H]12` [TETRACYCLINE] came in with an MIC50 of 0.25 mg/L (≈ 0.563 µM) and an MIC90 of 1 mg/L (≈ 2.25 µM).
